From ChEMBL document CHEMBL4428098, “Facile synthesis of autophagonizer and evaluation of its activity to induce autophagic cell death in apoptosis-defective cell line” (Bioorg Med Chem Lett, 2016)
Activity calls are given as the source filed them. The rule behind the calls is not given here.

Assays:
MEF [1] = assay: Induction of autophagy in wild-type MEF assessed as accumulation of acidic vacuoles at 2 to 4 uM after 15 hrs by MDC/Hoechst 33342 staining based fluorescence assay; type: functional, cell-based; conditions: Mus musculus
Method in brief: (§1)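 Wild-type and Bax/Bak double-knockout MEFs treated 15 h at the indicated concentrations alongside DMSO vehicle. Stained with Cyto-ID reagent (green) for autophagosomes and MDC (blue) for acidic vacuoles, then imaged.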

MEF [2] = assay: Induction of autophagic cell death in wild-type MEF after 15 hrs by MTT assay; conditions: Mus musculus
HeLa [3] = assay: Induction of autophagic cell death in human HeLa cells at 8 uM after 24 hrs by MTT assay relative to control; type: functional
Method in brief: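 HeLa cells exposed 24 h to compound at graded concentrations with DMSO vehicle control; viability read by MTT assay and viable cell number normalized against DMSO-treated cells to give percent viable cells.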

MEF [4] = assay: Induction of autophagic cell death in Bax/Bak double knockout MEF after 15 hrs by MTT assay; conditions: Mus musculus
MEF [5] = assay: Induction of autophagy in Bax/Bak double knockout MEF assessed as autophagosome formation at 2 to 4 uM after 15 hrs by Cyto-ID reagent/ Hoechst 33342 staining based fluorescence assay; type: functional, cell-based; conditions: Mus musculus; method in brief: as §1
MEF [6] = assay: Induction of autophagy in wild-type MEF assessed as autophagosome formation at 2 to 4 uM after 15 hrs by Cyto-ID reagent/ Hoechst 33342 staining based fluorescence assay; type: functional, cell-based; conditions: Mus musculus; method in brief: as §1
HeLa [7] = assay: Induction of autophagy in human HeLa cells assessed as accumulation of LC3-2 at 2.5 to 5 uM after 24 hrs by Western blot analysis; type: functional, cell-based
Method in brief: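 Immunoblot of HeLa lysates for LC3-I to LC3-II conversion after 24 h treatment, with DMSO vehicle control and actin probed as reference.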

MEF [8] = assay: Induction of autophagy in Bax/Bak double knockout MEF assessed as conversion of LC3-1 to LC3-2 at 2.5 to 5 uM after 15 hrs by Western blot analysis; type: functional, cell-based; conditions: Mus musculus
Method in brief: (§2)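 Wild-type and Bax/Bak double-knockout MEFs treated 15 h at the indicated concentrations with DMSO vehicle control. LC3-I to LC3-II conversion assessed by immunoblot.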

HeLa [9] = assay: Induction of autophagic cell death in human HeLa cells after 24 hrs by MTT assay; type: functional, cell-based
Method in brief: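 MTT viability assay in HeLa cells after 24 h treatment over a log concentration range, with DMSO vehicle control. Viable cells normalized to DMSO-treated cells as percent viability. EC50 estimated from a sigmoidal dose–response curve.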

MEF [10] = assay: Induction of autophagy in wild-type MEF assessed as conversion of LC3-1 to LC3-2 at 2.5 to 5 uM after 15 hrs by Western blot analysis; type: functional, cell-based; conditions: Mus musculus; method in brief: as §2
HeLa [11] = assay: Induction of autophagy in human HeLa cells assessed as autophagosome formation after 24 hrs by Cyto-ID reagent/ Hoechst 33342 staining based fluorescence assay; type: functional, cell-based
Method in brief: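 HeLa cells treated 24 h at various doses, DMSO as vehicle control. Stained with Hoechst 33342 and green Cyto-ID reagent and imaged under DAPI and GFP filters. Plate read at 340/480 nm (Hoechst) and 480/539 nm (Cyto-ID) Ex/Em. Cyto-ID fluorescence per cell taken relative to DMSO-treated cells, and a sigmoidal dose–response curve constructed.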

HeLa [12] = assay: Induction of autophagy in human HeLa cells assessed as accumulation of acidic vacuoles after 24 hrs by MDC/Hoechst 33342 staining based fluorescence assay; type: functional, cell-based
Method in brief: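 HeLa cells exposed 24 h over a dose range with DMSO vehicle control, then stained with MDC for acidic vacuoles. Fluorescence read at 335/512 nm (Ex/Em) and normalized to viable cell number from a parallel MTT assay. Per-cell signal expressed relative to DMSO-treated cells as fold intensity. Sigmoidal dose–response curve fitted.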

MEF [13] = assay: Induction of autophagy in Bax/Bak double knockout MEF assessed as accumulation of acidic vacuoles at 2 to 4 uM after 15 hrs by MDC/Hoechst 33342 staining based fluorescence assay; type: functional, cell-based; conditions: Mus musculus; method in brief: as §1
HeLa [14] = assay: Induction of autophagy in human HeLa cells assessed as accumulation of acidic vacuoles at 3 and 25 uM after 24 hrs by MDC/Hoechst 33342 staining based fluorescence assay; type: functional, cell-based
Method in brief: (§3)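 Acidic vacuoles in HeLa cells after 24 h exposure, with DMSO vehicle control. Cells stained with MDC and imaged under the DAPI filter.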

HeLa [15] = assay: Induction of autophagy in human HeLa cells assessed as acidic vacuoles at 3 to 25 uM after 24 hrs by MDC/Hoechst 33342 staining based fluorescence assay; type: functional, cell-based; method in brief: as §3

SMILES | Activity (MEF [1]) | EC50 (MEF [2]) [µM] | fold change (FC) (HeLa [3]) | EC50 (MEF [4]) [µM] | Activity (MEF [5]) | Activity (MEF [6]) | Activity (HeLa [7]) | Activity (MEF [8]) | EC50 (HeLa [9]) [µM] | Activity (MEF [10]) | Activity (HeLa [11]) | EC50 (HeLa [11]) [µM] | EC50 (HeLa [12]) [nM] | Activity (MEF [13]) | Activity (HeLa [14]) | Activity (HeLa [15])
O=C(NCCN1CCCC1)c1coc(CSc2nc3sc4c(c3c(=O)n2Cc2ccccc2)CCCC4)n1 | Active | 2.1 | 5 | 2.2 | Active | Active | Active | Active | 3.5 | Active | Dose-dependent effect | 3.5 | 1300 | Active |  | 
O=C(NCCC1CCCC1)c1coc(CSc2nc3sc4c(c3c(=O)n2Cc2ccccc2)CCCC4)n1 | inactive | 28.6 |  | 24.2 | inactive | inactive |  | inactive | 25 | inactive |  |  |  | inactive | inactive | inactive
